Sampled rows, rich in hits. Any-hit rate of the full collection: about 1.9%.
UHRF1 MBD2 ctr – human UHRF1 methylated DNA binding inhibitors. AID 687016. 370,000 tested, 0.75% active. inhibition, % at 4.4 µM. Q96T88. UHRF1 binding to methylated oligo, TR-FRET; in the data active = inhibition above about 21%;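 also: UHRF1 SRA domain binding a hemimethylated CpG hairpin DNA probe; 0% = median of test compound wells and 100% = reference inhibitor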
Casp6 inh – blocks human caspase-6 cleavage activity; P55212; purified caspase-6, Z-VEID-R110 cleavage fluorescence; inhibition, % at 12.5 µM; 350,000 tested, 0.53% active;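 active = mean inhibition across replicates at least about 35%, with every replicate also reaching that limit, limit read from the data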;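 also: 0% = median of neutral control wells and 100% = no fluorescence left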
NSD2 inh – NSD2 (human) methyltransferase inhibition; O96028; 310,000 tested, 0.54% active; AID 743445; inhibition, % at 12.5 µM; NSD2 peptide methylation, AlphaScreen, 120 min; in the data active = inhibition above about 50%
MBD2 inh – blocks human MBD2 binding to methylated DNA; TR-FRET, MBD2 binding to methylated oligonucleotide; 370,000 tested, 0.31% active; inhibition, % at 4.4 µM; Q9UBB5; in the data active = inhibition above about 13%
LEDGF integ inh – blocks HIV-1 LEDGF/p75-dependent DNA integration. inhibition, % at 3.7 µM. 370,000 tested, 0.64% active. TR-FRET IN-LEDGF/p75 DNA integration, Eu/Cy5;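 active = inhibition above the screen-wide mean plus 3 SD, cut at about 13% in these data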;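 also: signal is the Cy5 over europium emission ratio at 671 and 618 nm; 0% = plate median of compound wells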
TDP2 absorb – TDP2 (human) inhibition, absorbance primary screen | O95551 | recombinant TDP2, T5PNP hydrolysis, p-nitrophenol absorbance 415 nm | inhibition, % at 12.8 µM | 370,000 tested, 0.34% active | AID 720702;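 active = inhibition above the mean of all tested compounds plus 3 SD, set per campaign, cut at about 25% in these data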;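 also: 0% = DMSO with enzyme and 100% = buffer with substrate but no TDP2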
Target sequence (O95551 whole entry, looked up): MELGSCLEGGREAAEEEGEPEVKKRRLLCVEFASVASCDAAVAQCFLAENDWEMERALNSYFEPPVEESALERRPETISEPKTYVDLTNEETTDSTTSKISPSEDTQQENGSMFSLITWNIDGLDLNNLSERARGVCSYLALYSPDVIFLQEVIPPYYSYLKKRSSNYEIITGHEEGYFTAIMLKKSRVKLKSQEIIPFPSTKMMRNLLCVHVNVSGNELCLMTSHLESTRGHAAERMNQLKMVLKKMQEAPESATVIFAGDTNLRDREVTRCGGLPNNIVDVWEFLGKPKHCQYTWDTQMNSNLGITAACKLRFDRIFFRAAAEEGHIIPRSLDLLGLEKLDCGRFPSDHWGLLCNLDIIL
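Test system: human TDP2 enzyme; Input: 120 nM TDP2 per well; Buffer or medium: Mg2+-containing Tris-HCl buffer, pH 7.5; Reagent: 5 mM T5PNP; Dosing: 12.8 µM single point, 1% DMSO; Incubation: reaction 2 h, 37 °C; Detection: p-Nitrophenol epi absorbance; Read-out: % inhibition relative to enzyme-containing and enzyme-free wells; Replicates: single well per compound.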
Numbers without * were called inactive.

`C[C@@H]1CN([C@@H](C)CO)C(=O)c2cc(/C=C/c3ccccc3)cnc2O[C@@H]1CN(C)C(=O)C1CCOCC1` gave Casp6 inh 3.
`COC(=O)[C@]12CCCCC=C1N(CCC1=CCCCC1)C(=O)[C@H](CC(=O)NCc1cccc3ccccc13)C2` gave UHRF1 MBD2 ctr 21*, Casp6 inh -3, MBD2 inh 6, LEDGF integ inh -2 and TDP2 absorb -4.
`N#Cc1cn(CC(=O)NCC2CCCO2)c2ccccc12` (stereo not drawn) gave UHRF1 MBD2 ctr 23*, Casp6 inh -1, NSD2 inh 0, MBD2 inh 3, LEDGF integ inh -2 and TDP2 absorb 10.
COCC(=O)N[C@@H]1C=C[C@@H](CC(=O)N2CCCCC2)O[C@H]1CO was read as Casp6 inh -1.
Screening CC1CCN(c2cc(N3CCOCC3)c([N+](=O)[O-])cc2F)CC1 returned UHRF1 MBD2 ctr -3, NSD2 inh 42, MBD2 inh -2, LEDGF integ inh 1 and TDP2 absorb 2.
Cc1cccc(/C=C(\C(=O)O)c2ccc(S(=O)(=O)N3CCCC3)s2)c1 was read as UHRF1 MBD2 ctr 4, Casp6 inh 52*, NSD2 inh 9, MBD2 inh 0, LEDGF integ inh 5 and TDP2 absorb -1.
`CCCNC(=O)N1CC2(C1)[C@@H](c1ccccc1)[C@@H](CO)N2C(=O)C1CCCCC1` gave Casp6 inh 2.
`CC=Cc1ccc2n(c1=O)C[C@H]1[C@H](CO)[C@@H](C(=O)NCC)[C@@H]2N1CC1CCOCC1` (mixture of isomers) gave Casp6 inh 2.
Screening COc1ccc(/C=N/Nc2cc(N(C)C)nc(N(C)C)n2)cc1 returned UHRF1 MBD2 ctr -7, Casp6 inh 8, NSD2 inh 33, MBD2 inh -8, LEDGF integ inh 2 and TDP2 absorb 2.
`O=C(/C=C/c1ccc(Br)o1)OCc1nc2ccsc2c(=O)[nH]1` gave Casp6 inh 38*.
`CCCNC(=O)Nc1ccc2c(c1)C(=O)N(C)[C@@H]1CC[C@@H](CC(=O)NCc3ccccc3)O[C@@H]1CO2` gave Casp6 inh 2.
O=C(c1ccco1)N(Cc1cccc(F)c1)C1CCS(=O)(=O)C1 (stereo not drawn) was read as UHRF1 MBD2 ctr 21*, Casp6 inh 1, NSD2 inh 1, MBD2 inh 6, LEDGF integ inh -4 and TDP2 absorb -1.
O=C(C1CCCCC1)N1C[C@H]2[C@@H](c3ccccc31)[C@@H](CO)N2C(=O)c1ccccc1F was read as Casp6 inh 3.
`CN1c2ccc(C#Cc3cccnc3)cc2[C@H]2[C@H](CCN2C(=O)C2CCCC2)[C@@H]1CO` gave Casp6 inh 1.
For CN(C)S(=O)(=O)n1cc(/C=C(\NC(=O)c2ccccc2Cl)C(=O)N2CCCC2)c2ccccc21 the results were UHRF1 MBD2 ctr -3, Casp6 inh -1, NSD2 inh -2, MBD2 inh 1, LEDGF integ inh 0 and TDP2 absorb -8.
Screening S=c1[nH]nc(-c2cccnc2)n1C1CCCCC1 returned UHRF1 MBD2 ctr 2, Casp6 inh -1, NSD2 inh -2, MBD2 inh -2, LEDGF integ inh 0 and TDP2 absorb 4.
`C[C@H]1CN([C@@H](C)CO)C(=O)c2cccc(NC(=O)Nc3ccc4c(c3)OCO4)c2O[C@H]1CN(C)Cc1ccc(-c2ccccc2)cc1` gave Casp6 inh -3.
O=C(Nc1ccc(F)cc1)c1ccccc1NC(=O)C1CC=CCC1C(=O)O (stereo not drawn) was read as UHRF1 MBD2 ctr -2, Casp6 inh 37*, NSD2 inh -2, MBD2 inh 2, LEDGF integ inh 2 and TDP2 absorb -2.
`C/C(=N\NC(=O)c1cc(O)cc(O)c1)c1ccc(NC(=O)Cc2ccccc2)cc1` gave UHRF1 MBD2 ctr 46*, Casp6 inh 71*, MBD2 inh 12, LEDGF integ inh 16* and TDP2 absorb 7.
O=c1c2ccc(F)cc2sn1-c1ccccc1 was read as UHRF1 MBD2 ctr 88*, Casp6 inh 0, MBD2 inh 1, LEDGF integ inh 0 and TDP2 absorb -1.
`CCOC(=O)c1c(NC(=O)C2CC(Cl)=CCC2C(=O)O)sc2c1CC(C)(C)OC2` (stereo not drawn) gave UHRF1 MBD2 ctr 5, Casp6 inh 43*, NSD2 inh 2, MBD2 inh -5, LEDGF integ inh 3 and TDP2 absorb 3.
`Cc1ccc(/C=C2\C(=N)N3N=C(CC(=O)N4CCOCC4)SC3=NC2=O)o1` gave UHRF1 MBD2 ctr 2, Casp6 inh 38*, NSD2 inh 4, MBD2 inh -5, LEDGF integ inh 8 and TDP2 absorb -7.
Nc1c(/C=C2/C=CC(=O)C(O)=C2)c(=O)nc2sc(CC(=O)N3CCCCC3)nn12 was read as UHRF1 MBD2 ctr 26*, Casp6 inh 83*, NSD2 inh 142*, MBD2 inh 6, LEDGF integ inh 16* and TDP2 absorb -13.
For Cc1c(Cl)c([N+](=O)[O-])nn1CCCC(=O)N1CCN(c2ccccc2)CC1 the results were UHRF1 MBD2 ctr 31*, Casp6 inh -3, NSD2 inh 1, MBD2 inh -4, LEDGF integ inh 1 and TDP2 absorb 5.
`C[C@@H]1CN([C@H](C)CO)C(=O)c2cc(NC(=O)CCC(F)(F)F)ccc2O[C@@H](C)CCCCO[C@H]1CN(C)S(=O)(=O)c1ccc(Cl)cc1` gave Casp6 inh 2.
For O=C(O)c1cc(-c2ccc(-c3c(-c4ccc5c(c4)OCO5)noc3-c3ccsc3)cc2)nc2ccccc12 the results were UHRF1 MBD2 ctr 7, Casp6 inh 37*, MBD2 inh 0, LEDGF integ inh 4 and TDP2 absorb 3.
O=C(O)c1ccc(NS(=O)(=O)c2ccc(Cl)c(C(=O)Nc3ccccc3)c2)cc1 was read as UHRF1 MBD2 ctr 23*, Casp6 inh 0, NSD2 inh -4, MBD2 inh -3, LEDGF integ inh 4 and TDP2 absorb -9.
